# Reference: paper PMC12207910 (European journal of pharmaceutical sciences : official …, 2024)
# Read-outs that look alike come from different tables or passages of the source. Non-standard residues stand in square brackets, D forms with d. Residues, ends and D or L forms follow the SMILES beside them. Dip = N[C@H](C(=O)O)C(c1ccccc1)c1ccccc1; hArg = N=C(N)NCCCC[C@H](N)C(=O)O; Agp = N=C(N)NC[C@H](N)C(=O)O
# Key:
# [1] = test system: human red blood cells (hRBC); experiment: Hemolytic activity; format: cell-based; conditions: concentration at which 50% hemolysis was observed
# [2] = test system: Acinetobacter baumannii (ATCC BAA1605), ciprofloxacin resistant; conditions: Ciprofloxacin resistant strain
# [3] = test system: Klebsiella pneumonia (ATCC 13883)
# E. coli (ATCC BAA-2452) = format: cell-based, Escherichia coli; conditions: E. coli (ATCC BAA-2452)
# [4] = test system: E. coli (ATCC BAA-2452) biofilm; experiment: Antibiofilm activity, XTT assay; format: cell-based, Escherichia coli
# Procedure, shortened: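 Bacterial suspensions at 5×10^5 CFU/mL in MH broth were grown 24 h at 37 °C to form biofilms, then washed twice with PBS. […] Biofilms were rewashed, then given XTT plus phenazine methosulfate for 1 h in the dark at 37 °C, and A492 was read. Percentage decrease versus untreated wells; triplicate, run twice.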
# [5] = test system: Klebsiella pneumonia (ATCC BAA-2470), carbapenem resistant; conditions: Carbapenem resistant strain
# [6] = test system: E. coli (ATCC 25922) and E. coli (ATCC BAA-2452); experiment: Resistance development study, repeated exposure; format: cell-based; conditions: E. coli strains; 18 exposures
# E. coli (ATCC 25922) [7] = conditions: highest MIC of three independent experiments
# [8] = test system: Pseudomonas aeruginosa (ATCC BAA-1744), imipenem resistant; conditions: Imipenem resistant strain
# [9] = test system: P. aeruginosa (ATCC 27883); conditions: highest MIC of three independent experiments
# [10] = test system: Pseudomonas aeruginosa (ATCC 10145)
# [11] = test system: Escherichia coli (ATCC BAA-2452), NDM-1
# S. aureus (ATCC 29213) [12] = conditions: highest MIC of three independent experiments
# E. coli (ATCC 25922) [13] = conditions: cited from earlier work
# MRSA (ATCC BAA-1556) = conditions: cited from earlier work
# [14] = test system: P. aeruginosa (ATCC 27883); conditions: cited from earlier work
# [15] = test system: human red blood cells (hRBC); conditions: cited from earlier work
# S. aureus (ATCC 29213) [16] = conditions: cited from earlier work
compound,measurement,setting,value
"N=C(N)NCCC[C@@H]1NC(=O)[C@H](CCCNC(=N)N)NC(=O)[C@H](CCCNC(=N)N)NC(=O)[C@H](C(c2ccccc2)c2ccccc2)NC(=O)[C@H](C(c2ccccc2)c2ccccc2)NC(=O)[C@H](Cc2c[nH]c3ccccc23)NC1=O [1a, c[Arg-Arg-Arg-Trp-Dip-Dip]] (cyclo([Dip][Dip]RRRW))",HC50,[1],50 µg/mL
"N=C(N)NCCC[C@@H]1NC(=O)[C@H](CCCNC(=N)N)NC(=O)[C@H](C(c2ccccc2)c2ccccc2)NC(=O)[C@H](Cc2c[nH]c3ccccc23)NC(=O)[C@H](C(c2ccccc2)c2ccccc2)NC(=O)[C@H](CCCNC(=N)N)NC1=O [1b, c[Arg-Arg-Arg-Dip-Trp-Dip]] (cyclo([Dip]RRR[Dip]W))",HC50,[1],75 µg/mL
"N=C(N)NCCC[C@@H]1NC(=O)[C@H](CCCNC(=N)N)NC(=O)[C@H](Cc2c[nH]c3ccccc23)NC(=O)[C@H](C(c2ccccc2)c2ccccc2)NC(=O)[C@H](C(c2ccccc2)c2ccccc2)NC(=O)[C@H](CCCNC(=N)N)NC1=O [1c, c[Arg-Arg-Arg-Dip-Dip-Trp]] (cyclo([Dip][Dip]WRRR))",HC50,[1],65 µg/mL
"N=C(N)NCCC[C@@H]1NC(=O)[C@H](CCCNC(=N)N)NC(=O)[C@H](CCCNC(=N)N)NC(=O)[C@H](C(c2ccccc2)c2ccccc2)NC(=O)[C@H](C(c2ccccc2)c2ccccc2)NC(=O)[C@H](Cc2c[nH]c3ccccc23)NC(=O)[C@H](CCCNC(=N)N)NC1=O [3a, c[Arg-Arg-Arg-Arg-Trp-Dip-Dip]] (cyclo([Dip][Dip]RRRRW))",HC50,[1],85 µg/mL
"N=C(N)NCCC[C@@H]1NC(=O)[C@H](CCCNC(=N)N)NC(=O)[C@H](Cc2c[nH]c3ccccc23)NC(=O)[C@H](C(c2ccccc2)c2ccccc2)NC(=O)[C@H](C(c2ccccc2)c2ccccc2)NC(=O)[C@H](CCCNC(=N)N)NC(=O)[C@H](CCCNC(=N)N)NC1=O [3c, c[Arg-Arg-Arg-Arg-Dip-Dip-Trp]] (cyclo([Dip][Dip]WRRRR))",HC50,[1],100 µg/mL
"N=C(N)NCCC[C@@H]1NC(=O)[C@H](CCCNC(=N)N)NC(=O)[C@H](CCCNC(=N)N)NC(=O)[C@H](Cc2c[nH]c3ccccc23)NC(=O)[C@H](C(c2ccccc2)c2ccccc2)NC(=O)[C@H](Cc2c[nH]c3ccccc23)NC(=O)[C@H](CCCNC(=N)N)NC1=O [5a, c[Arg-Arg-Arg-Arg-Trp-Dip-Trp]] (cyclo([Dip]WRRRRW))",HC50,[1],220 µg/mL
"CC(C)C[C@@H]1NC(=O)[C@H](C(c2ccccc2)c2ccccc2)NC(=O)[C@H](CCCNC(=N)N)NC(=O)[C@H](CCCNC(=N)N)NC(=O)[C@H](CCCNC(=N)N)NC(=O)[C@H](CCCNC(=N)N)NC(=O)[C@H](C(c2ccccc2)c2ccccc2)NC1=O [6a, c[Arg-Arg-Arg-Arg-Dip-Leu-Dip]] (cyclo([Dip]L[Dip]RRRR))",HC50,[1],155 µg/mL
"N=C(N)NC[C@@H]1NC(=O)[C@H](CNC(=N)N)NC(=O)[C@H](CNC(=N)N)NC(=O)[C@H](C(c2ccccc2)c2ccccc2)NC(=O)[C@H](Cc2c[nH]c3ccccc23)NC(=O)[C@H](C(c2ccccc2)c2ccccc2)NC(=O)[C@H](CNC(=N)N)NC1=O [7a, c[Agp-Agp-Agp-Agp-Dip-Trp-Dip]] (cyclo([Agp][Agp][Agp][Agp][Dip]W[Dip]))",HC50,[1],240 µg/mL
"N=C(N)NCCCC[C@@H]1NC(=O)[C@H](CCCNC(=N)N)NC(=O)[C@H](CCCCNC(=N)N)NC(=O)[C@H](C(c2ccccc2)c2ccccc2)NC(=O)[C@H](Cc2c[nH]c3ccccc23)NC(=O)[C@H](C(c2ccccc2)c2ccccc2)NC(=O)[C@H](CCCNC(=N)N)NC1=O [7c, c[hArg-Arg-hArg-Arg-Dip-Trp-Dip]] (cyclo([Dip]W[Dip][hArg]R[hArg]R))",HC50,[1],160 µg/mL
Polymyxin B,MIC Acinetobacter baumannii (ATCC BAA1605),[2],0.7 µg/mL
same,MIC Klebsiella pneumonia (ATCC 13883),[3],6.2 µg/mL
same,MIC CaCl2,E. coli (ATCC BAA-2452); CaCl2 2 mM,0.7 µg/mL
same,MIC KCl,E. coli (ATCC BAA-2452); KCl […],0.7 µg/mL
same,MIC Control,E. coli (ATCC BAA-2452); MH media without salt ions or serum,0.7 µg/mL
same,MIC MgCl2,E. coli (ATCC BAA-2452); MgCl2 1 mM,1.5 µg/mL
same,MIC NH4Cl,E. coli (ATCC BAA-2452); NH4Cl 6 mM,0.7 µg/mL
same,MIC NaCl,E. coli (ATCC BAA-2452); NaCl 150 mM,0.7 µg/mL
same,MIC FBS (25%),E. coli (ATCC BAA-2452); fetal bovine serum 25%,3.1 µg/mL
same,reduction in biofilm mass,[4]; at 2× the MIC,61%
same,reduction in biofilm mass,[4]; at MIC,46%
same,HC50,[1],>500 µg/mL
same,MIC Klebsiella pneumonia (ATCC BAA-2470),[5],1.5 µg/mL
same,change in MIC after repeated exposure (resistance development),[6],negligible changes in the MIC values
same,MIC E. coli (ATCC 25922),E. coli (ATCC 25922) [7],0.7 µg/mL
same,MIC Pseudomonas aeruginosa (ATCC BAA-1744),[8],0.7 µg/mL
same,MIC P. aeruginosa (ATCC 27883),[9],0.7 µg/mL
same,MIC Pseudomonas aeruginosa (ATCC 10145),[10],0.7 µg/mL
same,MIC Escherichia coli (ATCC BAA-2452),[11],0.7 µg/mL
same,MIC S. aureus (ATCC 29213),S. aureus (ATCC 29213) [12],0.7 µg/mL
c[Arg-Arg-Arg-Arg-Nal-Nal-Nal] [8b],MIC E. coli (ATCC 25922),E. coli (ATCC 25922) [13],25 µg/mL
same,MIC MRSA (ATCC BAA-1556),MRSA (ATCC BAA-1556),3.1 µg/mL
same,MIC P. aeruginosa (ATCC 27883),[14],12.5 µg/mL
same,HC50,[15],80 µg/mL
same,MIC S. aureus (ATCC 29213),S. aureus (ATCC 29213) [16],3.1 µg/mL
cyclo(RRRR[Dip][Dip][Dip]) [8a],MIC E. coli (ATCC 25922),E. coli (ATCC 25922) [13],12.5 µg/mL
same,MIC MRSA (ATCC BAA-1556),MRSA (ATCC BAA-1556),3.1 µg/mL
same,MIC P. aeruginosa (ATCC 27883),[14],12.5 µg/mL
same,HC50,[15],70 µg/mL
same,MIC S. aureus (ATCC 29213),S. aureus (ATCC 29213) [16],3.1 µg/mL
